Measurements as given in ChEMBL document CHEMBL1250426, “Structure-activity relationship of brominated 3-alkyl-5-methylene-2(5H)-furanones and alkylmaleic anhydrides as inhibitors of Salmonella biofilm formation and quorum sensing regulated bioluminescence in Vibrio harveyi” (Bioorg Med Chem, 2010).
Active and inactive are the calls of the source. The calls are words filed in the database; no cut-off is given here.

Assays:
[1] = Inhibition of quorum sensing regulated bioluminescence in wild type Vibrio harveyi BB120 after 5 hrs by luminescence assay
Summary of the method: (§1)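 Twofold compound dilutions in LM broth; OD600-adjusted (0.4) AB-grown overnight culture diluted 1:100 in Luria-Marine broth, 200 µl per well. Incubated 5 h at 30 °C with aeration; luminescence imaged by CCD camera. IC50 = concentration inhibiting luminescence by 50%, fitted from gradients in 2–3 independent experiments (2–3 repeats each); top concentration 1000 µM.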

[2] = tested on: Vibrio harveyi; assay: Antimicrobial activity against wild type Vibrio harveyi BB120; assay type: functional
Summary of the method: (§2)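 Overnight AB-medium culture, OD600 adjusted to 0.4, diluted 1:100 into Luria-Marine broth and added to twofold compound dilutions in LM broth, 200 µl per well. Incubated 5 h at 30 °C with aeration under breathable seal; growth read as OD600. GIC50 = concentration reducing OD600 by 50%, from gradients in 2–3 independent experiments, 2–3 repeats each; highest concentration tested 1000 µM.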

[3] = tested on: Salmonella typhimurium; assay: Antimicrobial activity against Salmonella Typhimurium ATCC 14028 assessed as inhibition of biofilm formation after 48 hrs using crystal violet staining by microtiter plate assay; assay type: functional, organism-based, Salmonella enterica subsp. enterica serovar Typhimurium; conditions: Salmonella enterica, ATCC 14028, 48 h
Summary of the method: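 Peg-lid biofilm assay: overnight LB culture diluted 1:100 into TSB 1/20, ca. 1×10⁶ cells added to twofold compound dilutions, 200 µl total per well. Static incubation 48 h at 16 °C; lid moved to fresh medium with compound after 24 h. IC50 from concentration gradients, 2–3 independent experiments, 2–3 repeats each.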

[4] = tested on: Salmonella typhimurium; assay: Antimicrobial activity against Salmonella Typhimurium ATCC 14028 assessed as effect on planktonic growth at 250 uM after 36 hrs by microtiter plate assay; assay type: functional, organism-based; conditions: Salmonella enterica subsp. enterica serovar Typhimurium
Summary of the method: (§3)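 Overnight LB culture diluted 1:200 in TSB 1/20; 300 µl per well; compound serial dilutions made in EtOH, 3 µl added per well in triplicate; solvent-only controls in three- or fourfold. Incubated at 16 °C for at least 36 h with continuous shaking in Bioscreen reader; OD600 read every 15 min; growth curves compared with untreated controls.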

[5] = tested on: Salmonella typhimurium; assay: Antimicrobial activity against Salmonella Typhimurium ATCC 14028 assessed as effect on planktonic growth at 100 uM after 36 hrs by microtiter plate assay; assay type: functional, organism-based; conditions: Salmonella enterica subsp. enterica serovar Typhimurium; summary of the method: as §3
[6] = tested on: Salmonella typhimurium; assay: Antimicrobial activity against Salmonella Typhimurium ATCC 14028 assessed as effect on planktonic growth at 10 uM after 36 hrs by microtiter plate assay; assay type: functional, organism-based; conditions: Salmonella enterica subsp. enterica serovar Typhimurium; summary of the method: as §3
[7] = tested on: Salmonella typhimurium; assay: Antimicrobial activity against Salmonella Typhimurium ATCC 14028 assessed as effect on planktonic growth at 1 uM after 36 hrs by microtiter plate assay; assay type: functional, organism-based; conditions: Salmonella enterica subsp. enterica serovar Typhimurium; summary of the method: as §3
[8] = tested on: Vibrio harveyi; assay: Inhibition of quorum sensing regulated bioluminescence in Vibrio harveyi BNL258 harboring hfq::Tn5lacZ mutant quorum sensing after 5 hrs by luminescence assay
Summary of the method: (§4)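 Twofold serial dilutions in Luria-Marine broth; overnight culture (grown in AB medium) adjusted to OD600 0.4, diluted 1:100 and added 1:1 to wells (200 µl total). Incubated 5 h at 30 °C with aeration under breathable seal. Luminescence read by CCD camera, OD600 also measured. Luminescence expressed as percentage of untreated control of the same strain.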

[9] = tested on: Vibrio harveyi; assay: Inhibition of quorum sensing regulated bioluminescence in Vibrio harveyi JAF483 luxO D47A linked to Kan mutant quorum sensing after 5 hrs by luminescence assay; summary of the method: as §4
[10] = tested on: Vibrio harveyi; assay: Inhibition of quorum sensing regulated bioluminescence in Vibrio harveyi JAF553 luxU H58A linked to Kan mutant quorum sensing after 5 hrs by luminescence assay; summary of the method: as §4
[11] = tested on: L1210; assay: Cytotoxicity against mouse L1210 cells assessed as inhibition of cell proliferation after 2 days by coulter counter assay; assay type: cell-based; conditions: L1210, 48 h
Summary of the method: (§5)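 Cells suspended at 300,000–500,000 cells/mL; 100 µL added to equal volume of compound dilution in 96-well plates. Incubated at 37 °C for 2 days (L1210, FM3A), 3 days (CEM) or 4 days (HeLa, OST). Cell number counted by Coulter counter; IC50 = concentration inhibiting proliferation by 50%.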

[12] = tested on: FM3A; assay: Cytotoxicity against mouse FM3A cells assessed as inhibition of cell proliferation after 2 days by coulter counter assay; assay type: cell-based; conditions: 48 h; summary of the method: as §5
[13] = tested on: CCRF-CEM; assay: Cytotoxicity against human CEM cells assessed as inhibition of cell proliferation after 3 days by coulter counter assay; assay type: cell-based; conditions: 72 h; summary of the method: as §5
[14] = tested on: HeLa; assay: Cytotoxicity against human HeLa cells assessed as inhibition of cell proliferation after 4 days by coulter counter assay; assay type: cell-based; conditions: 96 h; summary of the method: as §5
[15] = tested on: OST; assay: Cytotoxicity against human thymidine kinase deficient OST cells assessed as inhibition of cell proliferation after 4 days by coulter counter assay; assay type: cell-based; conditions: 96 h; summary of the method: as §5
[16] = tested on: Vibrio harveyi; assay: Antimicrobial activity against wild type Vibrio harveyi BB120 at 1000 uM; assay type: functional, organism-based; summary of the method: as §2
[17] = Inhibition of quorum sensing regulated bioluminescence in wild type Vibrio harveyi BB120 at 1000 uM after 5 hrs by luminescence assay; summary of the method: as §1

SMILES: CCCCCCCCC1=C(Br)/C(=C/Br)OC1=O
- IC50 [1]: 3.41 µM
- GI50 [2]: 267 µM

SMILES: CCCCC1=C(Br)/C(=C/Br)OC1=O
- IC50 [3]: 23.1 µM
- Activity [4]: Active
- Activity [5]: inactive
- Activity [6]: inactive
- IC50 [1]: 1.36 µM
- GI50 [2]: 65.3 µM

SMILES: CCCCCC(Br)C1=C(Br)/C(=C/Br)OC1=O (stereo unspecified)
- IC50 [3]: 3.23 µM
- Activity [4]: inactive
- Activity [5]: inactive
- Activity [6]: inactive
- IC50 [1]: 5.21 µM
- GI50 [2]: 7.27 µM
- Activity [7]: inactive

SMILES: CCCCC1=C(Br)C(=C(Br)Br)OC1=O
- IC50 [1]: 14.4 µM
- GI50 [2]: 20.5 µM

SMILES: C=C1OC(=O)C(CCCCCC)=C1Br
- IC50 [3]: 19.4 µM
- Activity [4]: Active
- Activity [5]: Active
- Activity [6]: inactive
- IC50 [1]: 1.36 µM
- GI50 [2]: 36.3 µM
- Activity [8]: Active
- Activity [9]: Active
- Activity [10]: Active
- IC50 [11]: 8.5 µM
- IC50 [12]: 16 µM
- IC50 [13]: 7.5 µM
- IC50 [14]: 48 µM
- IC50 [15]: 2 µM

SMILES: CCC1=C(Br)/C(=C/Br)OC1=O
- IC50 [3]: 17.9 µM
- Activity [4]: Active
- Activity [5]: inactive
- Activity [6]: inactive
- IC50 [1]: 9.27 µM
- GI50 [2]: 10.8 µM
- IC50 [11]: 284 µM
- IC50 [12]: > 500 µM
- IC50 [13]: 208 µM
- IC50 [14]: 39 µM
- IC50 [15]: 6.3 µM

SMILES: CC(=O)OC(C)C1=C(Br)C(=C(Br)Br)OC1=O (stereo unspecified)
- IC50 [3]: 7.29 µM
- Activity [4]: Active
- Activity [5]: inactive
- Activity [6]: inactive
- IC50 [1]: 6.31 µM
- GI50 [2]: 25.4 µM
- Activity [7]: inactive

SMILES: O=C1C=CC(=C(Br)Br)O1
- IC50 [1]: 2.88 µM
- GI50 [2]: 25.5 µM

SMILES: CCCC(Br)C1=C(Br)/C(=C/Br)OC1=O (stereo unspecified)
- IC50 [3]: 5.71 µM
- Activity [4]: Active
- Activity [5]: Active
- Activity [6]: inactive
- IC50 [1]: 1.18 µM
- GI50 [2]: 4.04 µM
- Activity [7]: inactive

SMILES: CCCCC1=CC(=C(Br)Br)OC1=O
- IC50 [3]: 148 µM
- IC50 [1]: 18.9 µM
- GI50 [2]: 141 µM

SMILES: O=C1C=C/C(=C/Br)O1
- IC50 [1]: 4.07 µM
- GI50 [2]: 15.7 µM

SMILES: CCCCCCC1=C(Br)C(=O)OC1=O [BROMOHEXYLMALEIC ANHYDRIDE]
- IC50 [3]: 65.9 µM
- Activity [4]: inactive
- Activity [5]: inactive
- IC50 [1]: 10.6 µM
- GI50 [2]: 208 µM
- Activity [8]: Active
- Activity [9]: Active
- Activity [10]: Active
- IC50 [11]: 208 µM
- IC50 [12]: 243 µM
- IC50 [13]: 90 µM
- IC50 [14]: 156 µM
- IC50 [15]: 43 µM

SMILES: CC(=O)OC(C)C1=CC(=C(Br)Br)OC1=O (stereo unspecified)
- IC50 [3]: 162 µM
- Activity [4]: inactive
- Activity [5]: inactive
- Activity [6]: inactive
- Activity [7]: inactive

SMILES: CCC1=CC(=C(Br)Br)OC1=O
- IC50 [3]: 200 µM
- Activity [4]: inactive
- Activity [5]: inactive
- Activity [6]: inactive
- IC50 [1]: 105 µM
- GI50 [2]: 325 µM

SMILES: CCCCCCC1=CC(=C(Br)Br)OC1=O
- IC50 [3]: 160 µM
- IC50 [1]: 84 µM
- GI50 [2]: 197 µM

SMILES: CCCC(Br)C1=CC(=C(Br)Br)OC1=O (stereo unspecified)
- IC50 [3]: 1.31 µM
- Activity [4]: Active
- Activity [5]: Active
- Activity [6]: inactive
- IC50 [1]: 0.2 µM
- GI50 [2]: 1.07 µM
- Activity [7]: inactive

SMILES: CCCCCCC1=CC(=O)OC1=O
- IC50 [3]: > 1000 µM
- IC50 [1]: 97.8 µM
- GI50 [2]: 640 µM

SMILES: CCCCCCCCCCCCC1=C(Br)/C(=C/Br)OC1=O
- GI50 [16]: inactive
- IC50 [17]: Not Active

SMILES: CCCCCCCCCCC1=C(Br)/C(=C/Br)OC1=O
- IC50 [1]: 26.6 µM
- GI50 [2]: > 300 µM

SMILES: CCCCCCC1=C(Br)/C(=C/Br)OC1=O
- IC50 [3]: 10.7 µM
- Activity [4]: Active
- Activity [5]: inactive
- Activity [6]: inactive
- IC50 [1]: 11.9 µM
- GI50 [2]: 34 µM

SMILES: CC(Br)C1=C(Br)C(=C(Br)Br)OC1=O (stereo unspecified)
- IC50 [3]: 4.09 µM
- Activity [4]: inactive
- Activity [5]: inactive
- Activity [6]: inactive
- IC50 [1]: 2.76 µM
- GI50 [2]: 9.74 µM
- Activity [7]: inactive

SMILES: CCCC(OC(C)=O)C1=C(Br)/C(=C/Br)OC1=O (stereo unspecified)
- IC50 [3]: 132 µM
- Activity [4]: inactive
- Activity [5]: inactive
- Activity [6]: inactive
- IC50 [1]: 50.1 µM
- GI50 [2]: 147 µM
- Activity [7]: inactive

SMILES: CC(Br)C1=C(Br)/C(=C/Br)OC1=O (stereo unspecified)
- IC50 [3]: 4.5 µM
- Activity [4]: Active
- Activity [5]: Active
- Activity [6]: inactive
- IC50 [1]: 6.34 µM
- GI50 [2]: 16.1 µM
- Activity [7]: inactive

SMILES: CC(Br)C1=CC(=C(Br)Br)OC1=O (stereo unspecified)
- IC50 [3]: 1.17 µM
- Activity [4]: Active
- Activity [5]: Active
- Activity [6]: Active
- IC50 [1]: 0.774 µM
- GI50 [2]: 3.07 µM
- Activity [7]: inactive

SMILES: O=C1C=C(Br)/C(=C/Br)O1
- IC50 [1]: 2.71 µM
- GI50 [2]: 3.16 µM

SMILES: CCCCCCC1=C/C(=C/Br)OC1=O
- IC50 [3]: > 1000 µM

SMILES: CCC1=C(Br)C(=C(Br)Br)OC1=O
- IC50 [3]: 57.5 µM
- Activity [5]: inactive
- Activity [6]: inactive
- IC50 [1]: 1.15 µM
- GI50 [2]: 2.26 µM
